In ChEMBL document CHEMBL1145990, “Synthesis and in vitro antitumor activity of phenanthrolin-7-one derivatives, analogues of the marine pyridoacridine alkaloids ascididemin and meridine: structure-activity relationship” (J Med Chem, 2003):

How the values were obtained:
[1] = tested on: J82; experiment: In vitro antitumor effects against human J82 cell lines.; assay type: functional, cell-based
Outline: (§1)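 Cells grown at 37°C in sealed dishes in MEM with 5% FCS, seeded at 40000 cells/mL and allowed 24 h to plate. Six concentrations from 10 µM to 0.1 nM were tested. Growth was read by MTT reduction to formazan at 570 nm (630 nm reference), in sextuplicate. IC50 is the concentration giving 50% growth inhibition versus control, as the mean of three independent assays.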

[2] = tested on: U-87 MG; experiment: In vitro antitumor effects against human U87MG cell lines.; assay type: functional, cell-based, U-87MG ATCC; outline: as §1
[3] = tested on: HCT-15; experiment: In vitro antitumor effects against human HCT-15 cell lines.; assay type: functional, cell-based; outline: as §1
[4] = tested on: A549; experiment: In vitro antitumor effects against human A-549 cell lines.; assay type: functional, cell-based; outline: as §1
[5] = tested on: A-427; experiment: In vitro antitumor effects against human A-427 cell lines.; assay type: functional, cell-based; outline: as §1
[6] = tested on: PC-3; experiment: In vitro antitumor effects against human PC-3 cell lines.; assay type: functional, cell-based; outline: as §1
[7] = tested on: MCF7; experiment: In vitro antitumor effects against human MCF-7 cell lines.; assay type: functional, cell-based; outline: as §1
[8] = tested on: T-24; experiment: In vitro antitumor effects against human T24 cell lines.; assay type: functional, cell-based; outline: as §1
[9] = tested on: Mus musculus; experiment: Maximum tolerated dose following single i.p. injection to B6D2F1/jico mice.; assay type: functional
Outline: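 Healthy non-tumour-bearing B6D2F1 mice given one acute intraperitoneal dose at 5, 10, 20, 40, 80 or 160 mg/kg. Three mice per dose group. Survival and body weight recorded for up to 28 days after injection. MTD taken as the highest dose tolerable acutely.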

[10] = tested on: LoVo; experiment: In vitro antitumor effects against human LoVo cell lines.; assay type: functional, cell-based; outline: as §1
[11] = tested on: SW1088; experiment: In vitro antitumor effects against human SW 1088 cell lines.; assay type: functional, cell-based
[12] = tested on: T47D; experiment: In vitro antitumor effects against human T-47D cell lines.; assay type: functional, cell-based; outline: as §1
[13] = tested on: U373 MG; experiment: In vitro antitumor effects against human U-373MG cell lines.; assay type: functional, cell-based, U-373MG ATCC; outline: as §1

| Structure (SMILES) | IC50 [1] [nM] | IC50 [2] [nM] | IC50 [3] [nM] | IC50 [4] [nM] | IC50 [5] [nM] | IC50 [6] [nM] | IC50 [7] [nM] | IC50 [8] [nM] | MTD [9] [mg/kg] | IC50 [10] [nM] | IC50 [11] [nM] | IC50 [12] [nM] | IC50 [13] [nM] |
| --- | --- | --- | --- | --- | --- | --- | --- | --- | --- | --- | --- | --- | --- |
| COc1ccnc2c1C(=O)c1nccc3ccnc-2c13 | 3000 | 4000 | 800 | 800 | 800 | 600 | 600 | 700 | 10 | 900 | 900 | 400 | 800 |
| COc1cnc2c3c(nccc13)-c1cccnc1C2=O | 800 | 50 | 90 | 50 | 70 | 80 | 60 | 60 | >160 | 700 | 80 | 6000 | 70 |
| O=C1c2cccnc2-c2nccc3ccnc1c23 | 5000 | 500 | 900 | 800 | 7000 | 5000 | 200 | 300 | 10 | 2000 | 4000 | 700 | 800 |
| CN(C)c1cc(Cl)nc2c1-c1nccc3ccnc(c13)C2=O | 5000 | 6000 | 5000 | > 10000 | 6000 | > 10000 | 6000 | 6000 | 40 | 5000 | 5000 | 4000 | 6000 |
| COc1cc(OC)c2c(n1)C(=O)c1nccc3ccnc-2c13 | 5000 | 5000 | 5000 | 6000 | 5000 | 6000 | 5000 | 6000 | 40 | 4000 | 5000 | 5000 | 6000 |
| COc1ccnc2c1-c1nccc3ccnc(c13)C2=O | 2000 | 100 | 100 | 300 | 70 | 900 | 200 | 300 | 5 | 300 | 2000 | 3000 | 100 |
| COc1ccc2c(n1)-c1nccc3ccnc(c13)C2=O | 5000 | 6000 | 6000 | 9000 | 6000 | 6000 | 5000 | 5000 | >160 | > 10000 | 5000 | 6000 | 5000 |
| O=C1c2nccc(O)c2-c2nccc3ccnc1c23 | 6000 | 8000 | 6000 | 6000 | 6000 | > 10000 | 5000 | 8000 | 10 | 5000 | 6000 | 6000 | 6000 |
| O=C1c2ncccc2-c2nccc3ccnc1c23 | 5000 | 6000 | 600 | 3000 | 700 | 900 | 600 | 800 | 10 | 2000 | 5000 | 800 | 4000 |
| CN(C)c1ccnc2c1-c1nccc3ccnc(c13)C2=O | 4000 | 2000 | 2000 | 1000 | 900 | 4000 | 900 | 1000 | 10 | 2000 | 5000 | 4000 | 1000 |
| COc1ccnc2c1C(=O)c1ncc(OC)c3ccnc-2c13 | 5000 | 800 | 3000 | 5000 | 800 | 800 | 2000 | 2000 | 80 | 800 | 3000 | 5000 | 2000 |
| COc1ccc2c(n1)C(=O)c1ncc(OC)c3ccnc-2c13 | 8000 | 700 | 600 | 800 | 500 | 1000 | 500 | 600 | >160 | 600 | 500 | 1000 | 800 |
| O=C1c2c(Cl)ccnc2-c2nccc3ccnc1c23 | 4000 | 800 | 1000 | 800 | 700 | 5000 | 600 | 3000 | 20 | 1000 | 4000 | 1000 | 4000 |
| COc1ccnc2c1-c1nccc3c(OC)cnc(c13)C2=O | 200 | 8 | 40 | 5 | 6 | 40 | 30 | 9 | 20 | 8 | 8 | 60 | 7 |
| COc1cnc2c3c(nccc13)-c1ncccc1C2=O | 4000 | 300 | 700 | 500 | 500 | 500 | 400 | 500 | >160 | 5000 | 300 | 7000 | 600 |
| COc1cnc2c3c(nccc13)-c1c(N(C)C)ccnc1C2=O | 6000 | 3000 | 3000 | 3000 | 3000 | 6000 | 4000 | 5000 | >160 | 3000 | 6000 | 4000 | 5000 |
| COc1ccc2c(n1)C(=O)c1nccc3ccnc-2c13 | 5000 | 6000 | 6000 | 9000 | 6000 | 6000 | 5000 | 6000 | 40 | 5000 | 5000 | 6000 | 6000 |
